Measured values from ChEMBL document CHEMBL5335784, “Discovery of a novel 1,3,4-oxadiazol-2-one-based NLRP3 inhibitor as a pharmacological agent to mitigate cardiac and metabolic complications in an experimental model of diet-induced metaflammation” (Eur J Med Chem, 2023).
pIC50: −log10 of the molar value. Active and inactive are the calls of the source. The calls are words filed in the database; no cut-off is given here.

What was measured:
Rattus norvegicus [1] = assay: Antiinflammatory activity against high fat diet fed-induced metaflammation Wistar rat model assessed as reduction in HFD-induced metabolic alterations by measuring reduction in total cholesterol level in plasma at 20 mg/kg/day, ip administered for 4 weeks; format: functional, organism-based
Outline: (§1)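 Rats fed HFD or SD for 12 weeks, dosed 20 mg/kg/day i.p. in saline/2% DMSO/5% Cremophor-EL during the final 28 days. Serum obtained after sacrifice by centrifuging blood at 2000 x g, 10 min, 4 °C. Glucose read by glucometer; total, HDL and LDL cholesterol and triglycerides measured with commercial kits. n=6–7 per group.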

[2] = Effect on glyco-metabolic profile in standard diet fed Wistar rat assessed as effect on total cholesterol level in plasma at 20 mg/kg/day, ip administered for 4 weeks; format: toxicity, organism-based; details: in vivo, 672 h; outline: as §1
[3] = molecular target: NACHT, LRR and PYD domains-containing protein 3 (Homo sapiens, UniProt Q96P20); assay: Inhibition of NLRP3 inflammasome activation in PMA-differentiated human THP-1 cells assessed as inhibition of LPS/ATP-induced IL-1 beta release pretreated for 4 hrs with LPS followed by incubation with compound for 1 hr and later treated with ATP for 1.5 hrs by ELISA; format: cell-based
[4] = Effect on glyco-metabolic profile in standard diet fed Wistar rat assessed as effect on LDL cholesterol level in plasma at 20 mg/kg/day, ip administered for 4 weeks; format: toxicity, organism-based; details: in vivo, 672 h; outline: as §1
Rattus norvegicus [5] = assay: (§2) Cardioprotective activity against myocardial ischemia/reperfusion injury-induced contractile impairment and standard diet fed Wistar rat model assessed as developed LVP recovery at 20 mg/kg/day, ip administered for 4 weeks followed by excised heart exposed to global ischemia for 30 mins and reperfusion for 120 mins and measured at the end of reperfusion (reference value: 43 +/-7 mmHg); format: functional
[6] = Effect on TNF-alpha level in standard diet fed Wistar rat serum at 20 mg/kg/day, ip administered for 4 weeks by ELISA; format: toxicity, organism-based; details: in vivo, 672 h
Outline: (§3)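 Male Wistar rats on HFD or SD for 12 weeks received 20 mg/kg/day i.p. (saline, 2% DMSO, 5% Cremophor-EL) or vehicle for the last 28 days. Circulating IL-1β, TNF-α, BNP and Gal-3 quantified by ELISA in blood collected after sacrifice. n=6–7 per group.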

Rattus norvegicus [7] = assay: (§4) Cardioprotective activity against ischemia/reperfusion-induced myocardial injury and standard diet fed Wistar rat model assessed as decrease in LDH activity in coronary effluents at 20 mg/kg/day, ip administered for 4 weeks followed by excised heart exposed to global ischemia for 30 mins and reperfusion for 120 mins and measured during first 30 mins of reperfusion by spectrophotometric analysis; format: functional, organism-based
Outline: (§5)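 HFD or SD rats, dosed 20 mg/kg/day i.p. for the final 28 days, anaesthetised with ethyl carbamate (2 g/kg i.p.). Hearts Langendorff-perfused with Krebs–Henseleit buffer (pH 7.4, 37 °C, 12 ml/min); 40 min stabilization, 30 min global no-flow ischemia, 120 min reperfusion. Coronary effluent collected on ice before ischemia and at 10, 20, 30 min reperfusion; LDH activity by McQueen method. n=6–7.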

Rattus norvegicus [8] = assay: Antiinflammatory activity against high fat diet fed-induced metaflammation Wistar rat model assessed as reduction in HFD-induced anthropometric alterations by measuring reduction in body weight gain at 20 mg/kg/day, ip administered for 4 weeks; format: functional, organism-based
Outline: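 Male Wistar rats on high-fat diet (60% kcal fat) or standard diet for 12 weeks; 20 mg/kg/day i.p. or vehicle (saline, 2% DMSO, 5% Cremophor-EL) over the last 28 days. Body weight recorded weekly. After sacrifice, abdominal, epididymal, retroperitoneal and perirenal fat, liver and heart excised and weighed. Cardiac somatic index = heart weight/body weight ×100. n=6–7 per group.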

[9] = Stability of the compound in saline solution containing 2% DMSO and 5% Cremophor-EL measured at 25 degC for more than 7 days by RP-HPLC analysis; format: physicochemical; details: buffer, 168 h; time 7 day
Outline: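 A 2 mg/mL solution in saline with 2% DMSO and 5% Cremophor-EL was kept at 4 °C or 25 °C for 7 days and analysed daily by RP-HPLC at 226/254 nm.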

Rattus norvegicus [10] = assay: Cardioprotective activity against ischemia/reperfusion-induced myocardial injury and standard diet fed Wistar rat model assessed as infarct size at 20 mg/kg/day, ip administered for 4 weeks followed by excised heart exposed to global ischemia for 30 mins and reperfusion for 120 mins and measured at the end of reperfusion by nitroblue tetrazolium staining based analysis (Rvb ~ 62+/-2%); format: functional; details: 672 h
Outline: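 Hearts from HFD or SD rats (20 mg/kg/day i.p., last 28 days) Langendorff-perfused (KH buffer, 37 °C, 12 ml/min). After 40 min stabilization they underwent 30 min global ischemia and 120 min reperfusion. The LV was stained; unstained necrotic and stained viable tissue separated and weighed. Infarct size expressed as % of LV mass. n=6–7.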

[11] = Drug metabolism in human serum assessed as half time for compound hydrolysis to 2-(5-(2-Chlorobenzyl)-2-oxo-1,3,4-oxadiazol-3(2H)-yl)acetic acid at 100 uM by RP-HPLC analysis; format: ADME, cell-free
Outline: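 Compound at 100 μM final (from 10 mM DMSO stock) in human male AB serum held at 37 °C. Aliquots at intervals deproteinized with CH3CN/0.1% TFA, centrifuged, filtered and analysed by RP-HPLC against calibration standards. Pseudo-first-order t1/2 from exponential decay fit; three experiments.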

Rattus norvegicus [12] = assay: as §2, with “left ventricular end diastolic pressure” for “developed LVP recovery”, “21 +/-2” for “43 +/-7”; format: functional
Rattus norvegicus [13] = assay: Antiinflammatory activity against high fat diet fed-induced metaflammation Wistar rat model assessed as reduction in HFD-induced metabolic alterations by measuring reduction in plasma glucose level at 20 mg/kg/day, ip administered for 4 weeks by glucometer analysis; format: functional, organism-based; outline: as §1
Rattus norvegicus [14] = assay: Cardioprotective activity against high fat diet fed-induced metaflammation Wistar rat model assessed as reduction in myocardial damage by measuring reduction in plasma Gal-3level at 20 mg/kg/day, ip administered for 4 weeks by ELISA; format: functional, organism-based; outline: as §3
Rattus norvegicus [15] = assay: as §4, with “high” for “standard”, “fed obese” for “fed”; format: functional, organism-based; outline: as §5
[16] = Effect on LDH level in standard diet fed Wistar rat plasma at 20 mg/kg/day, ip administered for 4 weeks; format: toxicity, organism-based; details: in vivo, 672 h
Rattus norvegicus [17] = assay: (§6) Inhibition of ischemia/reperfusion-induced oxidative stress in ischemia/reperfusion-induced myocardial injury and standard diet fed Wistar rat model assessed as increase in cardiac SOD activity at 20 mg/kg/day, ip administered for 4 weeks followed by excised heart exposed to global ischemia for 30 mins and reperfusion for 120 mins; format: functional, organism-based
Outline: (§7)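 Same rat diet, dosing and ischemia/reperfusion protocol. LV homogenized in 50 mM Tris-HCl pH 8.2 with 1 mM DTPA and centrifuged at 20,000 x g for 20 min. Supernatant mixed with 0.2 mM pyrogallol, autoxidation followed at 420 nm for 3 min. Activity given as % pyrogallol autoxidation relative to sham; 1 U inhibits the rate by 50%.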

Rattus norvegicus [18] = assay: Inhibition of ischemia/reperfusion-induced NLRP3 inflammasome activation in ischemia/reperfusion-induced myocardial injury and high fat diet fed obese Wistar rat model assessed as decrease in NLRP3 protein expression at 20 mg/kg/day, ip administered for 4 weeks followed by excised heart exposed to global ischemia for 30 mins and reperfusion for 120 mins by immunoblot analysis; format: functional, organism-based
Outline: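 Left ventricles from Langendorff hearts (30 min global ischemia/120 min reperfusion) of HFD or SD rats dosed 20 mg/kg/day i.p. for the final 28 days. Tissue homogenized in RIPA buffer with protease/phosphatase inhibitors. 50 μg protein run on 8% SDS-PAGE and immunoblotted for NLRP3 (1:500), normalized to β-actin by densitometry; n=4 per group.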

Rattus norvegicus [19] = assay: as §6, with “high fat” for “standard”, “fed obese” for “fed”; format: functional, organism-based; outline: as §7

Chain of NACHT, LRR and PYD domains-containing protein 3 (Q96P20 whole entry, the tested form may be a part): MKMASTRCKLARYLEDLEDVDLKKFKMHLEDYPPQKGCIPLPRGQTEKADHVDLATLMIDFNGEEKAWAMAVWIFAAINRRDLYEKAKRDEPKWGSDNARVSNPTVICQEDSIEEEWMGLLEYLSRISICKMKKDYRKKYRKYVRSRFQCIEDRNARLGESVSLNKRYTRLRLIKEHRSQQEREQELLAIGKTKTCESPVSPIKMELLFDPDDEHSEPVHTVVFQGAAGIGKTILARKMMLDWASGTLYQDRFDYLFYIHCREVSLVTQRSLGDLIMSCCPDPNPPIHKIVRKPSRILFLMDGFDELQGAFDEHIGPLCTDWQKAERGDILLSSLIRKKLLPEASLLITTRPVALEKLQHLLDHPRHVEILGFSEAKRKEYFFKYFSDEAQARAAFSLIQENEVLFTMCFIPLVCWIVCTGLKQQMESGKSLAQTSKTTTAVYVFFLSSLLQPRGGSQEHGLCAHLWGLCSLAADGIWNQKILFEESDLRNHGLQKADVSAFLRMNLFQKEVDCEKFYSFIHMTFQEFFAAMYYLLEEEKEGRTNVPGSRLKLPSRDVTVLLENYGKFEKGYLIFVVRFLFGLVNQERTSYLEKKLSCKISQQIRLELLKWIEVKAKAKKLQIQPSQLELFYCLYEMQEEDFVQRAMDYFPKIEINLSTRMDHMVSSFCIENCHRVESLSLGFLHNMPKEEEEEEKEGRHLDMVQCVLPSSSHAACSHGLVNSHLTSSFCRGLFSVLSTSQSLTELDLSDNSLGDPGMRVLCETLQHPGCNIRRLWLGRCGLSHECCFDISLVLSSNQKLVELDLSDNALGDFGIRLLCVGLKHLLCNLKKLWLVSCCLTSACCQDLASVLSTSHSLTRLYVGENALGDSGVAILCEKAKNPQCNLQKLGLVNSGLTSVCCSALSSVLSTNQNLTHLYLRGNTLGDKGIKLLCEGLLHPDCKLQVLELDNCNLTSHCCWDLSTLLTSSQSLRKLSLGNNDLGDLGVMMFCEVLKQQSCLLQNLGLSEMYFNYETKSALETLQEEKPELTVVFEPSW

CCOC(=O)Cn1nc(Cc2ccccc2Cl)oc1=O
Activity (Rattus norvegicus [1]): Active | Activity [2]: Non-Toxic | pIC50 [3]: 4.78 | Activity [4]: Non-Toxic | Activity (Rattus norvegicus [5]): 80 mmHg | Activity [6]: Non-Toxic | Activity (Rattus norvegicus [7]): Active | Activity (Rattus norvegicus [8]): inactive | Stability [9]: Stable | infarct size in vivo at 20 mg/kg/day (Rattus norvegicus [10]): ~53% | half-life at 100 µM [11]: 4 h | Activity (Rattus norvegicus [12]): 13 mmHg | Activity (Rattus norvegicus [13]): Active | Activity (Rattus norvegicus [14]): Active | Activity (Rattus norvegicus [15]): Active | Activity [16]: Non-Toxic | inhibition (Rattus norvegicus [17]): Active | inhibition (Rattus norvegicus [18]): Active | inhibition (Rattus norvegicus [19]): Active
